Results: ChEMBL document CHEMBL3627597, “Synthesis of Fluorine-Containing Phosphodiesterase 10A (PDE10A) Inhibitors and the In Vivo Evaluation of F-18 Labeled PDE10A PET Tracers in Rodent and Nonhuman Primate” (J Med Chem, 2015)

Columns and labels:
Nucleic Acid [1] = experiment: Ratio of drug level in striatum to occipital in cynomolgus monkey at 185 to 259 MBq, iv measured at 70 mins by micro PET image analysis; format: ADME, organism-based, Macaca fascicularis; conditions: in vivo
In short: (§1)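 Adult male cynomolgus macaques (~4–6 kg), three independent PET studies per tracer on a microPET Focus 220. Animals fasted 12 h and anesthetized with ketamine (10 mg/kg) plus glycopyrrolate (0.13 mg/kg) i.m. A 10 min positioning transmission scan and a 45 min attenuation transmission scan were run, then a 3 h dynamic emission scan after venous tracer injection. Regional TACs came from ROIs, expressed as SUV (body weight, injected dose).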

Nucleic Acid [2] = experiment: Ratio of drug level in striatum to white matter in cynomolgus monkey at 185 to 259 MBq, iv measured at 40 mins by micro PET image analysis; format: ADME, organism-based, Macaca fascicularis; conditions: in vivo; in short: as §1
Liver [3] = experiment: Biodistribution in Sprague-Dawley rat liver at 1.48 to 2.22 MBq, iv measured at 60 mins by gamma counting analysis; format: ADME, organism-based; conditions: in vivo, 1 h
In short: (§2)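 Male Sprague-Dawley rats (250 - 400 g), tail-vein injection of 1.48 - 2.22 MBq radiotracer under 2.5% isoflurane in oxygen; n=4 per time point, euthanized at 5, 30 and 60 min p.i. Brain regions obtained by gross dissection; peripheral tissues collected. Samples weighed, gamma-counted against a diluted-injectate standard; %ID/g calculated.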

Brain = experiment: Biodistribution in Sprague-Dawley rat brain at 1.48 to 2.22 MBq, iv measured at 5 mins by gamma counting analysis; format: ADME, organism-based; conditions: in vivo; in short: as §2
Nucleic Acid [4] = experiment: Ratio of drug level in striatum to cortex in Sprague-Dawley rat at 1.48 to 2.22 MBq, iv measured at 5 to 30 mins by gamma counting analysis; format: ADME, organism-based; conditions: in vivo
In short: (§3)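 Striatum, cerebellum and cortex obtained by gross dissection from Sprague-Dawley rats (250 - 400 g, n=4 per time point) after tail-vein injection of 1.48 - 2.22 MBq under isoflurane anesthesia. Tissues weighed and gamma-counted with an injectate standard to give %ID/g; ratios taken from striatal versus non-target uptake.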

Nucleic Acid [5] = experiment: Ratio of drug level in striatum to midbrain region in cynomolgus monkey at 185 to 259 MBq, iv measured at 70 mins by micro PET image analysis; format: ADME, organism-based, Macaca fascicularis, Brain; conditions: in vivo; in short: as §1
Nucleic Acid [6] = experiment: Ratio of drug level in striatum to midbrain region in cynomolgus monkey at 185 to 259 MBq, iv measured at 40 mins by micro PET image analysis; format: ADME, organism-based, Macaca fascicularis, Brain; conditions: in vivo; in short: as §1
Caudate = experiment: Drug uptake in cynomolgus monkey caudate at 185 to 259 MBq, iv measured over 180 mins by micro PET image analysis; format: ADME, organism-based, Macaca fascicularis, Caudate nucleus; conditions: in vivo, 3 h
In short: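 Adult male cynomolgus macaques (~4–6 kg), three studies per tracer, fasted 12 h. Induction with ketamine 10 mg/kg plus glycopyrrolate 0.13 mg/kg i.m. Transmission scans of 10 min for positioning and 45 min for attenuation correction, then a 3 h dynamic microPET emission scan after venous injection of 185 - 259 MBq. ROI time-activity curves expressed as SUV (body weight and injected dose).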

Muscle tissue [7] = experiment: Biodistribution in Sprague-Dawley rat muscle at 1.48 to 2.22 MBq, iv measured at 30 mins by gamma counting analysis; format: ADME, organism-based; conditions: in vivo, 0.5 h; in short: as §2
Muscle tissue [8] = experiment: Biodistribution in Sprague-Dawley rat muscle at 1.48 to 2.22 MBq, iv measured at 60 mins by gamma counting analysis; format: ADME, organism-based; conditions: in vivo, 1 h; in short: as §2
[9] = Ratio of drug level in striatum to cerebellum in Sprague-Dawley rat at 1.48 to 2.22 MBq, iv measured at 5 to 30 mins by gamma counting analysis; format: ADME, organism-based; conditions: in vivo; in short: as §3
Nucleic Acid [10] = experiment: Ratio of drug level in striatum to temporal region in cynomolgus monkey at 185 to 259 MBq, iv measured at 70 mins by micro PET image analysis; format: ADME, organism-based, Macaca fascicularis; conditions: in vivo; in short: as §1
[11] = Metabolic stability in cynomolgus monkey plasma assessed as compound remaining at 185 to 259 MBq, iv measured at 30 mins by HPLC analysis; format: ADME, organism-based, Macaca fascicularis; conditions: read-out: Stability
In short: (§4)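 Arterial blood (~1.5 mL) drawn at 2, 15, 30, 60 and 90 min p.i. into heparinized syringes, then centrifuged to plasma. Plasma deproteinated with 2 parts ice-cold methanol. Extract run on C-18 HPLC, MeCN/0.1 M ammonium formate pH 4.5, 0.9 mL/min, UV 254 nm. 1-min fractions over 16 min were well-counted and decay-corrected; parent percentage taken from recovered activity.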

Liver [12] = experiment: Biodistribution in Sprague-Dawley rat liver at 1.48 to 2.22 MBq, iv measured at 5 mins by gamma counting analysis; format: ADME, organism-based; conditions: in vivo; in short: as §2
[13] = Metabolic stability in cynomolgus monkey plasma assessed as compound remaining at 185 to 259 MBq, iv measured at 15 mins by HPLC analysis; format: ADME, organism-based, Macaca fascicularis; conditions: read-out: Stability; in short: as §4
Rattus norvegicus = experiment: Biodistribution in Sprague-Dawley rat fat tissue at 1.48 to 2.22 MBq, iv measured at 30 mins by gamma counting analysis; format: ADME, organism-based, Adipose tissue; conditions: in vivo, 0.5 h; in short: as §2
Kidney [14] = experiment: Biodistribution in Sprague-Dawley rat kidney at 1.48 to 2.22 MBq, iv measured at 5 mins by gamma counting analysis; format: ADME, organism-based; conditions: in vivo; in short: as §2
[15] = Metabolic stability in cynomolgus monkey plasma assessed as compound remaining at 185 to 259 MBq, iv measured at 60 mins by HPLC analysis; format: ADME, organism-based, Macaca fascicularis; conditions: read-out: Stability; in short: as §4
Kidney [16] = experiment: Biodistribution in Sprague-Dawley rat kidney at 1.48 to 2.22 MBq, iv measured at 60 mins by gamma counting analysis; format: ADME, organism-based; conditions: in vivo, 1 h; in short: as §2
Nucleic Acid [17] = experiment: Ratio of drug level in striatum to hippocampus in cynomolgus monkey at 185 to 259 MBq, iv measured at 70 mins by micro PET image analysis; format: ADME, organism-based, Macaca fascicularis; conditions: in vivo; in short: as §1
Nucleic Acid [18] = experiment: Ratio of drug level in striatum to occipital in cynomolgus monkey at 185 to 259 MBq, iv measured at 40 mins by micro PET image analysis; format: ADME, organism-based, Macaca fascicularis; conditions: in vivo; in short: as §1
Blood [19] = experiment: Biodistribution in Sprague-Dawley rat blood at 1.48 to 2.22 MBq, iv measured at 5 mins by gamma counting analysis; format: ADME, organism-based; conditions: in vivo; in short: as §2
Blood [20] = experiment: Biodistribution in Sprague-Dawley rat blood at 1.48 to 2.22 MBq, iv measured at 30 mins by gamma counting analysis; format: ADME, organism-based; conditions: in vivo, 0.5 h; in short: as §2
Nucleic Acid [21] = experiment: Ratio of drug level in striatum to frontal in cynomolgus monkey at 185 to 259 MBq, iv measured at 40 mins by micro PET image analysis; format: ADME, organism-based, Macaca fascicularis; conditions: in vivo; in short: as §1
Nucleic Acid [22] = experiment: Ratio of drug level in striatum to cerebellum in cynomolgus monkey at 185 to 259 MBq, iv measured at 40 mins by micro PET image analysis; format: ADME, organism-based, Macaca fascicularis; conditions: in vivo; in short: as §1
Nucleic Acid [23] = experiment: Ratio of drug level in striatum to hippocampus in cynomolgus monkey at 185 to 259 MBq, iv measured at 40 mins by micro PET image analysis; format: ADME, organism-based, Macaca fascicularis; conditions: in vivo; in short: as §1
[24] = Metabolic stability in cynomolgus monkey plasma assessed as compound remaining at 185 to 259 MBq, iv measured at 90 mins by HPLC analysis; format: ADME, organism-based, Macaca fascicularis; conditions: read-out: Stability; in short: as §4
Nucleic Acid [25] = experiment: Ratio of drug level in striatum to frontal in cynomolgus monkey at 185 to 259 MBq, iv measured at 70 mins by micro PET image analysis; format: ADME, organism-based, Macaca fascicularis; conditions: in vivo; in short: as §1
Nucleic Acid [26] = experiment: Ratio of drug level in striatum to white matter in cynomolgus monkey at 185 to 259 MBq, iv measured at 70 mins by micro PET image analysis; format: ADME, organism-based, Macaca fascicularis; conditions: in vivo; in short: as §1
Bone = experiment: Biodistribution in Sprague-Dawley rat bone at 1.48 to 2.22 MBq, iv measured at 60 mins by gamma counting analysis; format: ADME, organism-based, Bone element; conditions: in vivo, 1 h; in short: as §2

Ratio (Nucleic Acid [1]): > 5
Ratio (Nucleic Acid [2]): > 3
Drug uptake (Liver [3]): 1.8 % ID/g
Drug uptake (Brain): 0.092 % ID/g
Ratio (Nucleic Acid [4]): > 2
Ratio (Nucleic Acid [5]): > 5
Ratio (Nucleic Acid [6]): > 3
Drug uptake (Caudate): Active
Drug uptake (Muscle tissue [7]): 0.156 % ID/g
Drug uptake (Muscle tissue [8]): 0.134 % ID/g
Ratio [9]: > 2
Ratio (Nucleic Acid [10]): > 5
remaining at 0.5 h [11]: 73%
Drug uptake (Liver [12]): 4.24 % ID/g
remaining at 0.25 h [13]: 90%
Drug uptake (Rattus norvegicus): 0.202 % ID/g
Drug uptake (Kidney [14]): 1.789 % ID/g
remaining at 1 h [15]: 55%
Drug uptake (Kidney [16]): 0.841 % ID/g
Ratio (Nucleic Acid [17]): > 5
Ratio (Nucleic Acid [18]): > 3
Drug uptake (Blood [19]): 0.343 % ID/g
Drug uptake (Blood [20]): 0.306 % ID/g
Ratio (Nucleic Acid [21]): > 3
Ratio (Nucleic Acid [22]): > 3
Ratio (Nucleic Acid [23]): > 3
remaining at 1.5 h [24]: 45%
Ratio (Nucleic Acid [25]): > 5
Ratio (Nucleic Acid [26]): > 5
Drug uptake (Bone): 0.224 % ID/g
Structure (SMILES): Cn1cc(-c2ccncc2)c(-c2ccc(OCc3nc4ccccc4cc3OCC[18F])cc2)n1
